# Key:
# Assay type in all cases: functional
# [1] = tested on: Klebsiella pneumoniae; assay: Antibacterial activity against Klebsiella pneumoniae D11750/08 after 48 hrs by broth microdilution method; conditions: D11750/08, 48 h
# How it was run: (§1)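 Broth microdilution following […], with twofold compound dilutions in Mueller-Hinton bouillon. Incubated 24 and 48 h at 35 °C in the dark in a humid atmosphere. MIC (IC80) was taken as ≥80% growth reduction versus control, read visually and photometrically.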
# [2] = tested on: Staphylococcus aureus; assay: Antibacterial activity against methicillin-resistant Staphylococcus aureus H5996/08 after 24 hrs by broth microdilution method; conditions: H5996/08, 24 h; how it was run: as §1
# [3] = tested on: Mycobacterium avium; assay: Antimycobacterial activity against Mycobacterium avium
# [4] = tested on: Mycobacterium avium; assay: Antimycobacterial activity against multidrug-resistant Mycobacterium avium 330/88 after 14 days by micromethod; conditions: 330/88, 336 h
# How it was run: (§2)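 Micromethod in Sula semisynthetic medium, with compounds added as DMSO solutions at 1000, 500, 250, 125, 62, 32, 16, 8, 4, 2, 1, 0.5, 0.25. Inoculum dilutions: H37Rv 10^-3; M. avium 330/88 10^-5; M. kansasii 235/80 10^-4; M. kansasii 6509/96 10^-5. Incubated at 37 °C, read at 14 and 21 days, and at 7 days for M. kansasii. MIC was the lowest concentration inhibiting growth.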
# [5] = tested on: Candida tropicalis; assay: Antifungal activity against Candida tropicalis 156 after 24 hrs by broth microdilution method; conditions: Candida tropicalis, 156, 24 h
# [6] = tested on: Mycobacterium kansasii; assay: Antimycobacterial activity against Mycobacterium kansasii 235/80 after 14 days by micromethod; conditions: 235/80, 336 h; how it was run: as §2
# [7] = tested on: Trichosporon beigelii; assay: Antifungal activity against Trichosporon beigelii 1188 after 24 hrs by broth microdilution method; conditions: Trichosporon beigelii, 1188, 24 h
# [8] = tested on: Escherichia coli; assay: Antibacterial activity against Escherichia coli CCM 4517 after 48 hrs by broth microdilution method; conditions: CCM 4517, 48 h; how it was run: as §1
# [9] = tested on: Trichophyton mentagrophytes; assay: Antifungal activity against Trichophyton mentagrophytes after 48 hrs by broth microdilution method
# [10] = tested on: Mycobacterium tuberculosis; assay: Antimycobacterial activity against Mycobacterium tuberculosis H37Rv 331/88 after 14 days by micromethod; conditions: H37Rv 331/88, 336 h; how it was run: as §2
# [11] = tested on: Aspergillus fumigatus; assay: Antifungal activity against Aspergillus fumigatus 231 after 24 hrs by broth microdilution method; conditions: Aspergillus fumigatus, 231, 24 h
# [12] = tested on: Mycobacterium kansasii; assay: Antimycobacterial activity against Mycobacterium kansasii 235/80 after 7 days by micromethod; conditions: 235/80, 168 h; how it was run: as §2
# [13] = tested on: Nakaseomyces glabratus; assay: Antifungal activity against Candida glabrata 20/I after 48 hrs by broth microdilution method
# [14] = tested on: Mycobacterium kansasii; assay: Antimycobacterial activity against Mycobacterium kansasii
# [15] = tested on: Escherichia coli; assay: Antibacterial activity against Escherichia coli CCM 4517 after 24 hrs by broth microdilution method; conditions: CCM 4517, 24 h; how it was run: as §1
# [16] = tested on: Staphylococcus epidermidis; assay: Antibacterial activity against Staphylococcus epidermidis H6966/08 after 24 hrs by broth microdilution method; conditions: H6966/08, 24 h; how it was run: as §1
# [17] = tested on: Enterococcus sp.; assay: Antibacterial activity against Enterococcus sp. J14365/08 after 24 hrs by broth microdilution method; conditions: J14365/08, 24 h; how it was run: as §1
# [18] = tested on: Lichtheimia corymbifera; assay: Antifungal activity against Absidia corymbifera 272 after 48 hrs by broth microdilution method; conditions: Lichtheimia corymbifera, 272, 48 h
# [19] = tested on: Aspergillus fumigatus; assay: Antifungal activity against Aspergillus fumigatus 231 after 48 hrs by broth microdilution method; conditions: Aspergillus fumigatus, 231, 48 h
# [20] = tested on: Mycobacterium tuberculosis; assay: Antimycobacterial activity against drug-sensitive Mycobacterium tuberculosis
# [21] = tested on: Mycobacterium kansasii; assay: Antimycobacterial activity against Mycobacterium kansasii 6509/96 after 14 days by micromethod; conditions: 6509/96, 336 h; how it was run: as §2
# [22] = tested on: Staphylococcus aureus; assay: Antibacterial activity against methicillin-resistant Staphylococcus aureus H5996/08 after 48 hrs by broth microdilution method; conditions: H5996/08, 48 h; how it was run: as §1
# [23] = tested on: Mycobacterium kansasii; assay: Antimycobacterial activity against Mycobacterium kansasii 6509/96 after 21 days by micromethod; conditions: 6509/96, 504 h; how it was run: as §2
# [24] = tested on: Staphylococcus aureus; assay: Antibacterial activity against Staphylococcus aureus CCM 4516/08 after 24 hrs by broth microdilution method; conditions: CCM 4516/08, 24 h; how it was run: as §1
# [25] = tested on: Pichia kudriavzevii; assay: Antifungal activity against Candida krusei E28 after 48 hrs by broth microdilution method; conditions: E28, 48 h
# [26] = tested on: Mycobacterium avium; assay: Antimycobacterial activity against multidrug-resistant Mycobacterium avium 330/88 after 21 days by micromethod; conditions: 330/88, 504 h; how it was run: as §2
# [27] = tested on: Enterococcus sp.; assay: Antibacterial activity against Enterococcus sp. J14365/08 after 48 hrs by broth microdilution method; conditions: J14365/08, 48 h; how it was run: as §1
# [28] = tested on: Mycobacterium kansasii; assay: Antimycobacterial activity against Mycobacterium kansasii 235/80 after 21 days by micromethod; conditions: 235/80, 504 h; how it was run: as §2
# [29] = tested on: Candida tropicalis; assay: Antifungal activity against Candida tropicalis 156 after 48 hrs by broth microdilution method; conditions: Candida tropicalis, 156, 48 h
# [30] = tested on: Nakaseomyces glabratus; assay: Antifungal activity against Candida glabrata 20/I after 24 hrs by broth microdilution method
# [31] = tested on: Klebsiella pneumoniae; assay: Antibacterial activity against Klebsiella pneumoniae D11750/08 after 24 hrs by broth microdilution method; conditions: D11750/08, 24 h; how it was run: as §1
# [32] = tested on: Trichosporon beigelii; assay: Antifungal activity against Trichosporon beigelii 1188 after 48 hrs by broth microdilution method; conditions: Trichosporon beigelii, 1188, 48 h
# [33] = tested on: Staphylococcus epidermidis; assay: Antibacterial activity against Staphylococcus epidermidis H6966/08 after 48 hrs by broth microdilution method; conditions: H6966/08, 48 h; how it was run: as §1
# [34] = tested on: Lichtheimia corymbifera; assay: Antifungal activity against Absidia corymbifera 272 after 24 hrs by broth microdilution method; conditions: Lichtheimia corymbifera, 272, 24 h
# [35] = tested on: Mycobacterium tuberculosis; assay: Antimycobacterial activity against Mycobacterium tuberculosis H37Rv 331/88 after 21 days by micromethod; conditions: H37Rv 331/88, 504 h; how it was run: as §2
# [36] = tested on: Candida albicans; assay: Antifungal activity against Candida albicans ATCC 44859 after 48 hrs by broth microdilution method; conditions: ATCC 44859, 48 h
# [37] = tested on: Pichia kudriavzevii; assay: Antifungal activity against Candida krusei E28 after 24 hrs by broth microdilution method; conditions: E28, 24 h
# [38] = tested on: Staphylococcus aureus; assay: Antibacterial activity against Staphylococcus aureus CCM 4516/08 after 48 hrs by broth microdilution method; conditions: CCM 4516/08, 48 h; how it was run: as §1
# [39] = tested on: Mycobacterium kansasii; assay: Antimycobacterial activity against Mycobacterium kansasii 6509/96 after 7 days by micromethod; conditions: 6509/96, 168 h; how it was run: as §2
# [40] = tested on: Trichophyton mentagrophytes; assay: Antifungal activity against Trichophyton mentagrophytes after 24 hrs by broth microdilution method
# [41] = tested on: Candida albicans; assay: Antifungal activity against Candida albicans ATCC 44859 after 24 hrs by broth microdilution method; conditions: ATCC 44859, 24 h
compound,measurement,setting,value
CC(=O)N[C@@H](Cc1ccccc1)C(=O)Oc1cc(Cl)ccc1C(=O)Nc1ccc(Br)cc1,MIC,[1],> 125 µM
same,MIC,[2],0.98 µM
same,MIC,[3],1 µM
same,MIC,[4],4 µM
same,MIC,[5],> 125 µM
same,MIC,[6],4 µM
same,MIC,[7],15.6 µM
same,MIC,[8],125 µM
same,MIC,[9],15.6 µM
same,MIC,[10],2 µM
same,MIC,[11],62.5 µM
same,MIC,[12],2 µM
same,MIC,[13],> 125 µM
same,MIC,[14],1 µM
same,MIC,[15],15.6 µM
same,MIC,[16],0.98 µM
same,MIC,[17],7.81 µM
same,MIC,[18],62.5 µM
same,MIC,[19],> 125 µM
same,MIC,[20],1 µM
same,MIC,[21],4 µM
same,MIC,[22],7.81 µM
same,MIC,[23],8 µM
same,MIC,[24],0.98 µM
same,MIC,[25],> 125 µM
same,MIC,[26],8 µM
same,MIC,[27],125 µM
same,MIC,[28],4 µM
same,MIC,[29],> 125 µM
same,MIC,[30],> 125 µM
same,MIC,[31],> 125 µM
same,MIC,[32],62.5 µM
same,MIC,[33],1.95 µM
same,MIC,[34],15.6 µM
same,MIC,[35],4 µM
same,MIC,[36],> 125 µM
same,MIC,[37],> 125 µM
same,MIC,[38],1.95 µM
same,MIC,[39],4 µM
same,MIC,[40],7.81 µM
same,MIC,[41],> 125 µM
CC(=O)N[C@@H](Cc1ccccc1)C(=O)Oc1cc(Cl)ccc1C(=O)Nc1ccc(Cl)cc1,MIC,[1],125 µM
same,MIC,[2],1.95 µM
same,MIC,[3],1 µM
same,MIC,[4],8 µM
same,MIC,[5],> 125 µM
same,MIC,[6],4 µM
same,MIC,[7],15.6 µM
same,MIC,[8],> 125 µM
same,MIC,[9],31.2 µM
same,MIC,[10],4 µM
same,MIC,[11],> 125 µM
same,MIC,[12],4 µM
same,MIC,[13],> 125 µM
same,MIC,[14],1 µM
same,MIC,[15],31.2 µM
same,MIC,[16],1.95 µM
same,MIC,[17],3.9 µM
same,MIC,[18],7.81 µM
same,MIC,[19],> 125 µM
same,MIC,[20],1 µM
same,MIC,[21],8 µM
same,MIC,[22],31.2 µM
same,MIC,[23],16 µM
same,MIC,[24],1.95 µM
same,MIC,[25],> 125 µM
same,MIC,[26],16 µM
same,MIC,[27],> 125 µM
same,MIC,[28],4 µM
same,MIC,[29],> 125 µM
same,MIC,[30],> 125 µM
same,MIC,[31],62.5 µM
same,MIC,[32],62.5 µM
same,MIC,[33],31.2 µM
same,MIC,[34],7.81 µM
same,MIC,[35],4 µM
same,MIC,[36],> 125 µM
same,MIC,[37],31.2 µM
same,MIC,[38],15.6 µM
same,MIC,[39],4 µM
same,MIC,[40],15.6 µM
same,MIC,[41],31.2 µM
